Assay results: ChEMBL document CHEMBL4033712, “Synthesis and biological evaluation of new C-12(α/β)-(N-) sulfamoyl-phenylamino-14-deoxy-andrographolide derivatives as potent anti-cancer agents” (Bioorg Med Chem Lett, 2017)

Key:
Assay type in all cases: functional
NCI/ADR-RES = experiment: Growth inhibition of human NCI/ADR-RES cells incubated for 48 hrs by sulforhodamine B assay
Method in brief: (§1)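 NCI-60 five-dose screen at 0.01, 0.1, 1, 10 and 100 µM, 48 h incubation, sulforhodamine B end point. GI50 (50% decrease in net growth), TGI (total growth inhibition) and LC50 (net 50% loss of initial cells) taken from log concentration versus % growth inhibition curves.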

HOP-92 [1] = experiment: Growth inhibition of human HOP92 cells incubated for 48 hrs by sulforhodamine B assay; details: HOP-92, 48 h; method in brief: as §1
MCF7 = experiment: Growth inhibition of human MCF7 cells incubated for 48 hrs by sulforhodamine B assay; details: MCF7, 48 h; method in brief: as §1
NCI-H226 = experiment: Growth inhibition of human NCI-H226 cells incubated for 48 hrs by sulforhodamine B assay; details: NCI-H226, 48 h; method in brief: as §1
MDA-MB-468 = experiment: Growth inhibition of human MDA-MB-468 cells incubated for 48 hrs by sulforhodamine B assay; details: MDA-MB-468, 48 h; method in brief: as §1
RXF 393 = experiment: Growth inhibition of human RXF393 cells incubated for 48 hrs by sulforhodamine B assay; details: RXF 393, 48 h
Method in brief: (§2)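 NCI 60 human tumour cell line panel, five-dose study at 0.01, 0.1, 1, 10 and 100 µM, 48 h incubation. Sulforhodamine B protein-binding dye end point. GI50 (50% decrease in net cell growth), TGI (total growth inhibition) and LC50 (net 50% loss of initial cells) read from log concentration versus % growth inhibition curves.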

MDA-MB-231 = experiment: Growth inhibition of human MDA-MB-231 cells incubated for 48 hrs by sulforhodamine B assay; details: MDA-MB-231, 48 h; method in brief: as §1
SK-MEL-5 = experiment: Growth inhibition of human SK-MEL-5 cells incubated for 48 hrs by sulforhodamine B assay; details: SK-MEL-5, 48 h; method in brief: as §2
SK-OV-3 = experiment: Growth inhibition of human SKOV3 cells incubated for 48 hrs by sulforhodamine B assay; details: SK-OV-3, 48 h; method in brief: as §2
TK-10 = experiment: Growth inhibition of human TK10 cells incubated for 48 hrs by sulforhodamine B assay; details: TK-10, 48 h; method in brief: as §2
SR = experiment: Growth inhibition of human SR cells incubated for 48 hrs by sulforhodamine B assay; method in brief: as §2
OVCAR-5 = experiment: Growth inhibition of human OVCAR5 cells incubated for 48 hrs by sulforhodamine B assay; details: OVCAR-5, 48 h; method in brief: as §1
SNB-19 [2] = experiment: Anticancer activity against human SNB19 cells assessed as cell growth at 10 uM after 48 hrs by sulforhodamine B assay relative to control; details: SNB-19, 48 h, read-out: Activity
Method in brief: (§3)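 Single-dose NCI-60 panel screen: compound added at 10 µM and the culture incubated 48 h. The end point was read by protein staining with sulforhodamine B. The value is percent growth of treated cells relative to untreated control cells, reported as a mean graph across the panel.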

SF-539 = experiment: Anticancer activity against human SF539 cells assessed as cell growth at 10 uM after 48 hrs by sulforhodamine B assay relative to control; details: SF-539, 48 h, read-out: Activity; method in brief: as §3
UACC-62 = experiment: Growth inhibition of human UACC62 cells incubated for 48 hrs by sulforhodamine B assay; details: UACC-62, 48 h; method in brief: as §2
A549 = experiment: Growth inhibition of human A549/ATCC cells incubated for 48 hrs by sulforhodamine B assay; details: A549, 48 h; method in brief: as §1
M14 = experiment: Growth inhibition of human M14 cells incubated for 48 hrs by sulforhodamine B assay; details: M14, 48 h; method in brief: as §1
T47D = experiment: Growth inhibition of human T47D cells incubated for 48 hrs by sulforhodamine B assay; method in brief: as §2
PC-3 = experiment: Growth inhibition of human PC3 cells incubated for 48 hrs by sulforhodamine B assay; details: PC-3, 48 h; method in brief: as §1
SF-268 = experiment: Growth inhibition of human SF268 cells incubated for 48 hrs by sulforhodamine B assay; details: SF-268, 48 h; method in brief: as §2
HOP-92 [3] = experiment: Anticancer activity against human HOP92 cells assessed as cell growth at 10 uM after 48 hrs by sulforhodamine B assay relative to control; details: HOP-92, 48 h, read-out: Activity; method in brief: as §3
HCC 2998 = experiment: Growth inhibition of human HCC2998 cells incubated for 48 hrs by sulforhodamine B assay; details: HCC 2998, 48 h; method in brief: as §1
MDA-MB-435 = experiment: Growth inhibition of human MDA-MB-435 cells incubated for 48 hrs by sulforhodamine B assay; details: MDA-MB-435, 48 h; method in brief: as §1
COLO 205 = experiment: Growth inhibition of human COLO205 cells incubated for 48 hrs by sulforhodamine B assay; details: COLO 205, 48 h; method in brief: as §1
SNB-19 [4] = experiment: Growth inhibition of human SNB19 cells incubated for 48 hrs by sulforhodamine B assay; details: SNB-19, 48 h; method in brief: as §2
SK-MEL-2 = experiment: Growth inhibition of human SK-MEL-2 cells incubated for 48 hrs by sulforhodamine B assay; details: SK-MEL-2, 48 h; method in brief: as §2
SNB-75 = experiment: Growth inhibition of human SNB75 cells incubated for 48 hrs by sulforhodamine B assay; details: SNB-75, 48 h; method in brief: as §2
SW-620 = experiment: Growth inhibition of human SW620 cells incubated for 48 hrs by sulforhodamine B assay; details: SW-620, 48 h; method in brief: as §2
[5] = read-out: LC50 (the source's name)

C=C1CC[C@@H]2[C@](C)(COC(C)=O)[C@H](OC(C)=O)CC[C@@]2(C)[C@H]1CC(Nc1ccc(S(=O)(=O)Nc2nccc(C)n2)cc1)C1=CCOC1=O (stereo partly drawn)
GI50 (NCI/ADR-RES): 2.94 µM | LC50 (concentration giving net 50% loss of initial cells) (NCI/ADR-RES): > 100 µM | TGI (NCI/ADR-RES): 13.5 µM | GI50 (HOP-92 [1]): 6.24 µM | TGI (HOP-92 [1]): 18.9 µM | CC50 (HOP-92 [1]; [5]): 44.5 µM | GI50 (MCF7): 2.27 µM | TGI (MCF7): 12.5 µM | CC50 (MCF7; [5]): > 100 µM | GI50 (NCI-H226): 2.33 µM | TGI (NCI-H226): 5.91 µM | CC50 (NCI-H226; [5]): > 100 µM | GI50 (MDA-MB-468): 1.99 µM | TGI (MDA-MB-468): 4.3 µM | CC50 (MDA-MB-468; [5]): 9.3 µM | GI50 (RXF 393): 2.33 µM | TGI (RXF 393): 4.18 µM | CC50 (RXF 393; [5]): 7.49 µM | GI50 (MDA-MB-231): 3.62 µM | LC50 (concentration giving net 50% loss of initial cells) (MDA-MB-231): 40.5 µM | TGI (MDA-MB-231): 10.2 µM | GI50 (SK-MEL-5): 3.79 µM | TGI (SK-MEL-5): 14 µM | CC50 (SK-MEL-5; [5]): 41.2 µM | GI50 (SK-OV-3): 12.7 µM | TGI (SK-OV-3): 25.3 µM | CC50 (SK-OV-3; [5]): 50.3 µM | GI50 (TK-10): 4.94 µM | TGI (TK-10): 15.8 µM | CC50 (TK-10; [5]): 40.4 µM | GI50 (SR): 0.75 µM | TGI (SR): > 100 µM | CC50 (SR; [5]): > 100 µM | GI50 (OVCAR-5): 3.86 µM | LC50 (concentration causing net 50% loss of initial cells) (OVCAR-5): 42.2 µM | TGI (OVCAR-5): 12.8 µM | growth at 10 µM (SNB-19 [2]): 53.6% | growth at 10 µM (SF-539): -62.7% | GI50 (UACC-62): 2.38 µM | TGI (UACC-62): 7.12 µM | CC50 (UACC-62; [5]): 30.3 µM | GI50 (A549): 8.19 µM | TGI (A549): 21.9 µM | CC50 (A549; [5]): 52.2 µM | GI50 (M14): 2.81 µM | TGI (M14): 10.8 µM | CC50 (M14; [5]): 72.6 µM | GI50 (T47D): 2.77 µM | TGI (T47D): 8.33 µM | CC50 (T47D; [5]): > 100 µM | GI50 (PC-3): 4.46 µM | TGI (PC-3): 15.7 µM | CC50 (PC-3; [5]): 43.3 µM | GI50 (SF-268): 6.19 µM | TGI (SF-268): 20.9 µM | CC50 (SF-268; [5]): 54.2 µM | growth at 10 µM (HOP-92 [3]): 71.6% | GI50 (HCC 2998): 4.98 µM | TGI (HCC 2998): 17.9 µM | CC50 (HCC 2998; [5]): 48.1 µM | GI50 (MDA-MB-435): 2.92 µM | TGI (MDA-MB-435): 10.4 µM | CC50 (MDA-MB-435; [5]): 34.2 µM | GI50 (COLO 205): 2.09 µM | TGI (COLO 205): 4.66 µM | CC50 (COLO 205; [5]): 11.9 µM | GI50 (SNB-19 [4]): 6.3 µM | TGI (SNB-19 [4]): 20.7 µM | CC50 (SNB-19 [4]; [5]): 52.7 µM | GI50 (SK-MEL-2): 6.01 µM | TGI (SK-MEL-2): 20 µM | CC50 (SK-MEL-2; [5]): 52.1 µM | GI50 (SNB-75): 2.69 µM | TGI (SNB-75): 14.9 µM | CC50 (SNB-75; [5]): 38.6 µM | GI50 (SW-620): 1.6 µM | TGI (SW-620): 3.68 µM | CC50 (SW-620; [5]): 8.48 µM
